This excerpt belongs to a sample that is enriched for hits.
T cruzi intra: blocks T. cruzi growth inside host cells; intracellular Trypanosoma cruzi in host cells, plate reader; activity score (inhibition), % at 5.01 µM; 4.9% of 22,000 active; in the data active means activity score above about 55%;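 further: parasites and compound incubated about four days before reading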
INS-1E rescue: rescue of cytokine-induced death in INS-1E beta cells; INS-1E cytokine-induced death, ATP luminescence, 48 h; normalised: neutral wells 0, positive control 100; protection from cytokine-induced ATP loss, % at 10 µM; 0.1% of 20,000 active; AID 488910;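 active means mean replicate protection from cytokine-induced ATP loss at least 50% and at least 75% of replicates each reaching 50%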
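Assay system: INS-1E rat insulinoma cells. Amount: 8000 cells per well. Medium: phenol-red-free RPMI with 5% fetal bovine serum. Reagent: IL-1β, TNF-α and IFN-γ cytokine mix. Doses: one compound concentration, pin transfer. Schedule: 48 h co-treatment, 10 min post-lysis read. Detection: CellTiter-Glo luminescence measuring cellular ATP.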
A1 apoptosis 2: blocks A1, raising caspase activity; MEF A1-2A-BIM cells, caspase-Glo luminescence, 3 h; percent of clofoctol response, DMSO zero; AID 2465; caspase activation, % (no concentration beside the values); 24,000 tested, under 10 active; in the data active means caspase activation above about 5.9%
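Material: A1-2A-BIM-expressing MEF cells. Buffer or medium: RPMI-1640 plus 10% FBS. Incubation: cells settled overnight, compound exposure 3 h at 37 °C, 5% CO2. Signal: Caspase-Glo 3/7 luminescence, 1 h at room temperature.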
Numbers stand for hits; 0 = inactive; - = no result given.

SMILES | T cruzi intra | INS-1E rescue | A1 apoptosis 2
COc1cccc(S(=O)(=O)N(C)C[C@@H]2Oc3ncc(C#Cc4cccc(F)c4)cc3C(=O)N([C@H](C)CO)C[C@@H]2C)c1 | 64.9 | - | -
COc1ccc(S(=O)(=O)Nc2ccc3c(c2)C(=O)N([C@H](C)CO)C[C@H](C)[C@@H](CN(C)C(=O)c2ccccc2)OCCCC[C@H](C)O3)cc1 | - | - | 0
C[C@@H]1CN([C@H](C)CO)C(=O)c2cccc(NC(=O)Nc3cccc4ccccc34)c2O[C@@H]1CN(C)Cc1ccc(Cl)c(Cl)c1 | 0 | 0 | 0
Cc1noc(C)c1S(=O)(=O)N(C)C[C@H]1Oc2ccc(NC(=O)Cc3ccccc3)cc2CC(=O)N([C@H](C)CO)C[C@H]1C | 0 | 0 | -
C[C@H](CO)N1C[C@H](C)[C@@H](CN(C)Cc2ccc(Oc3ccccc3)cc2)Oc2ccc(NC(=O)Nc3ccc(C(F)(F)F)cc3)cc2C1=O | 0 | 0 | 0
Cc1noc(C)c1NC(=O)Nc1ccc2c(c1)CC(=O)N([C@@H](C)CO)C[C@@H](C)[C@@H](CN(C)Cc1ccc(C(=O)O)cc1)O2 | - | 0 | -
C[C@H](CO)N1C[C@H](C)[C@@H](CN(C)Cc2ccncc2)Oc2c(NC(=O)c3ccncc3)cccc2C1=O | 0 | 0 | 0
COc1ccc(S(=O)(=O)Nc2ccc3c(c2)C(=O)N([C@H](C)CO)C[C@@H](C)[C@@H](CN(C)C(=O)Nc2ccccc2)O3)cc1 | 0 | 0 | -
C[C@H]1CN([C@@H](C)CO)C(=O)c2cccc(NC(=O)NC3CCCCC3)c2O[C@H]1CN(C)Cc1ccc(Oc2ccccc2)cc1 | 0 | 0 | 0
C[C@H](CO)N1C[C@H](C)[C@H](CN(C)Cc2ccc(C(=O)Nc3ccccc3N)cc2)Oc2ccc(N(C)C)cc2CC1=O | 59 | 65 | -
C[C@@H]1CN([C@@H](C)CO)C(=O)c2cc(NC(=O)Nc3cccc4ccccc34)ccc2O[C@@H]1CN(C)Cc1ccc2c(c1)OCO2 | 56 | 0 | -
C[C@@H]1CN([C@H](C)CO)C(=O)Cc2cc(NS(=O)(=O)c3ccccc3)ccc2O[C@@H]1CN(C)Cc1ccc(-c2ccccc2)cc1 | 71 | 0 | 0
CNC[C@@H]1Oc2ncc(-c3cccc(C(F)(F)F)c3)cc2C(=O)N([C@H](C)CO)C[C@@H]1C | 0 | - | 0
Cc1ccc(S(=O)(=O)Nc2cccc3c2O[C@@H](CN(C)Cc2ccc(Oc4ccccc4)cc2)[C@@H](C)CN([C@H](C)CO)C3=O)cc1 | 65 | 0 | 0
C[C@@H]1CN([C@@H](C)CO)C(=O)c2cccc(NC(=O)c3ccncc3)c2O[C@H]1CN(C)CC1CCCCC1 | 76.4 | 0 | -
OCCSCC(O)CC(O)c1ccccc1 (stereo not drawn) | - | - | 0
Cc1ccc(S(=O)(=O)N(C)C[C@H]2Oc3c(NC(=O)CCCCCC(=O)Nc4ccccc4N)cccc3C(=O)N([C@@H](C)CO)C[C@@H]2C)cc1 | - | - | 0
C[C@@H]1CN([C@@H](C)CO)C(=O)Cc2cc(NC(=O)C3CC3)ccc2O[C@H]1CN(C)Cc1ccc(-c2ccccc2)cc1 | - | - | 0
CC(C)NC(=O)Nc1ccc2c(c1)C(=O)N([C@@H](C)CO)C[C@H](C)[C@@H](CN(C)Cc1ccc(Cl)c(Cl)c1)OCCCC[C@@H](C)O2 | - | - | 0
C[C@@H]1CCCCO[C@@H](CN(C)C(=O)Nc2ccccc2)[C@@H](C)CN([C@@H](C)CO)C(=O)c2cc(NC(=O)c3ccccc3)ccc2O1 | - | - | 0
C[C@@H]1CCCCO[C@@H](CN(C)C)[C@H](C)CN([C@@H](C)CO)C(=O)c2cc(NS(=O)(=O)c3ccc(Cl)cc3)ccc2O1 | - | - | 0
C[C@H](CO)N1C[C@H](C)[C@H](CN(C)S(=O)(=O)c2ccc(F)cc2)Oc2c(NC(=O)NC3CCCCC3)cccc2C1=O | 0 | 0 | -
C[C@H]1CN([C@@H](C)CO)C(=O)Cc2cc(NC(=O)NC3CCCCC3)ccc2O[C@H]1CN(C)Cc1ccc(-c2ccccc2)cc1 | 67.3 | 0 | -
COc1ccc(NC(=O)Nc2ccc3c(c2)CC(=O)N([C@@H](C)CO)C[C@H](C)[C@@H](CN(C)Cc2ccc(C(=O)Nc4ccccc4N)cc2)O3)cc1 | 62.7 | 0 | 0
C[C@H](CO)N1C[C@H](C)[C@H](CN(C)Cc2ccc(Oc3ccccc3)cc2)Oc2ccc(NC(=O)Nc3ccc(C(F)(F)F)cc3)cc2CC1=O | 63.7 | 0 | 0
SMILES | T cruzi intra | INS-1E rescue | A1 apoptosis 2
C[C@@H]1CN([C@@H](C)CO)C(=O)c2cccc(NC(=O)c3ccncc3)c2O[C@@H]1CN(C)Cc1ccc(C(=O)O)cc1 | 0 | 0 | 0
CC(C)NC(=O)N(C)C[C@@H]1OCCCC[C@@H](C)Oc2ccc(NC(=O)Nc3ccccc3)cc2C(=O)N([C@@H](C)CO)C[C@@H]1C | - | - | 0
C[C@H]1CN([C@@H](C)CO)C(=O)c2cc(NC(=O)Cc3ccccc3)ccc2O[C@H]1CN(C)C(=O)Nc1ccc(F)cc1 | 0 | 0 | -
C[C@@H]1CN([C@H](C)CO)C(=O)Cc2cc(NC(=O)C3CCCCC3)ccc2O[C@@H]1CN(C)C(=O)Nc1ccc(C(F)(F)F)cc1 | 0 | 0 | 0
C[C@H]1CN([C@@H](C)CO)C(=O)c2cc(NC(=O)Nc3cccc4ccccc34)ccc2O[C@@H]1CN(C)Cc1ccc2c(c1)OCO2 | 0 | 0 | 0
C[C@@H]1CCCCO[C@@H](CN(C)Cc2ccc(Cl)c(Cl)c2)[C@H](C)CN([C@@H](C)CO)C(=O)c2cc(NC(=O)Nc3ccccc3)ccc2O1 | - | - | 0
C[C@@H]1CN([C@H](C)CO)C(=O)Cc2cc(NS(=O)(=O)c3ccc(F)cc3)ccc2O[C@H]1CN(C)Cc1ccc(C(F)(F)F)cc1 | 0 | 0 | 0
C[C@H](CO)N1C[C@H](C)[C@H](CN(C)Cc2ccncc2)Oc2ccc(NC(=O)Nc3ccc(C(F)(F)F)cc3)cc2CC1=O | 61.0 | 0 | 0
C[C@@H]1CN([C@@H](C)CO)C(=O)c2cccc(NC(=O)Nc3cccc4ccccc34)c2O[C@H]1CN(C)S(C)(=O)=O | 0 | 0 | 0
C[C@H](CO)N1C[C@H](C)[C@@H](CN(C)C(=O)Nc2ccccc2)Oc2ccc(NC(=O)CCN3CCOCC3)cc2CC1=O | - | - | 0
C[C@H](CO)N1C[C@H](C)[C@@H](CN(C)Cc2ccncc2)OCCCC[C@H](C)Oc2ccc(NS(=O)(=O)c3ccccc3)cc2C1=O | - | - | 0
C[C@H](CO)N1C[C@H](C)[C@@H](CN(C)Cc2ccc3c(c2)OCO3)Oc2c(NS(=O)(=O)c3ccc(Cl)cc3)cccc2C1=O | 57.7 | 0 | 0
C[C@H]1CN([C@@H](C)CO)C(=O)Cc2cc(NC(=O)C3CCCCC3)ccc2O[C@H]1CN(C)S(=O)(=O)c1ccc(Cl)cc1 | 0 | 0 | 0
C[C@@H]1CCCCO[C@H](CN(C)C(=O)C2CCCCC2)[C@@H](C)CN([C@@H](C)CO)C(=O)c2cc(NS(=O)(=O)c3cccs3)ccc2O1 | - | - | 0
C[C@@H]1CN([C@H](C)CO)C(=O)c2cc(NC(=O)C3CCCCC3)ccc2O[C@@H](C)CCCCO[C@H]1CN(C)Cc1ccc(Cl)c(Cl)c1 | - | - | 0
Cc1ccc(S(=O)(=O)Nc2cccc3c2O[C@H](CN(C)Cc2ccc(-c4ccccc4)cc2)[C@@H](C)CN([C@H](C)CO)C3=O)cc1 | 0 | 0 | -

Bioassay records (PubChem BioAssay)
